Article PMC3821033 (FEBS Open Bio, 2013)
Each block holds one compound with its values, some of them ahead of it.

Key:
Assay type in all cases: biochemical
[1] = molecular target: T1, FNI (Lactococcus cremoris, UniProt A2RID7); assay: 1H NMR of product after […] h; conditions: 5 mM MgCl2, 10 μM FMN, 5 mM NADH, 2 mM DTT, pH 7.0, 30 °C
T1 sequence (A2RID7 1-349): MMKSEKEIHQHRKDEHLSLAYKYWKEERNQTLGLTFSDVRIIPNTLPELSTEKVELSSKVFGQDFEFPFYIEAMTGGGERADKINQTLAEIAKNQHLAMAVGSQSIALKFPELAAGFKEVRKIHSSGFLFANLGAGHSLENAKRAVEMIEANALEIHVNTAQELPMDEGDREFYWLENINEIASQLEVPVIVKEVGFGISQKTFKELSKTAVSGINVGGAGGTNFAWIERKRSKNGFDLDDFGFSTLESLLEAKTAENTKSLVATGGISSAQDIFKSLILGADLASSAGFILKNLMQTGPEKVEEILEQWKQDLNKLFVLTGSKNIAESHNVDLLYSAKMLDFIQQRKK

[2] = molecular target: T2, LDHA (Lactococcus cremoris, UniProt A2RKA4); assay: activation of NADH-coupled activity; conditions: 200 µM, allosteric activator, Tris-maleate pH 7.0, 30 °C
T2 sequence (A2RKA4 1-325): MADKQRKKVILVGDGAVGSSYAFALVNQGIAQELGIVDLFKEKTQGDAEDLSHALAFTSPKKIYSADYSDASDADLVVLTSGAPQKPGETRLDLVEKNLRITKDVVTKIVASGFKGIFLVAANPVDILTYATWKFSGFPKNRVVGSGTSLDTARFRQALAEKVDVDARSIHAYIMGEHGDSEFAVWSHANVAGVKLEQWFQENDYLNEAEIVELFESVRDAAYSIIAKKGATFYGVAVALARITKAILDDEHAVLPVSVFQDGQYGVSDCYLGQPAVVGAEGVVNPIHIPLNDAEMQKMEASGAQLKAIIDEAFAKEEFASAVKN
In short: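 Recombinant His-tagged LDHA from L. lactis MG1363, expressed in E. coli Transetta (DE3) (0.5 mM IPTG, 30 °C, 4 h) and purified on Ni-NTA with imidazole elution. Pyruvate reduction was followed spectrophotometrically as the decrease in NADH absorbance at 340 or 380 nm, at 30 °C in 100 mM Tris–maleate pH 7.0, with about 40–200 ng/ml enzyme; 1 unit = 1 μmol/min.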

[3] = molecular target: T2, LDHA; assay: inhibition of NADH-coupled activity; conditions: inhibitor; both reaction directions; 1 mM FBP, pH 7.0, 30 °C
[4] = molecular target: T2, LDHA; assay: inhibition of NADH-coupled activity; conditions: read-out: % remaining rate at 8 mM

Structure (SMILES): CC(C)=CCOP(=O)(O)OP(=O)(O)O [dimethylallyl diphosphate]
1H NMR of product after 15 h [1]: appearance of signals for dimethylallyl diphosphate

Pyruvate reduction (%) [2]: 66 ± 4.7%
Structure (SMILES): O=P(O)(O)OC[C@H]1OC(O)(COP(=O)(O)O)[C@@H](O)[C@@H]1O (some centres unmarked) [FBP]

Structure (SMILES): Nc1ncnc2c1ncn2[C@@H]1O[C@H](COP(=O)(O)OP(=O)(O)O)[C@@H](O)[C@H]1O [ADP]
inhibition of NADH-coupled activity [3]: ADP was shown to be a more severe inhibitor

Structure (SMILES): C=C(C)CCOP(=O)(O)OP(=O)(O)O [IPP]
1H NMR of product after 15 h [1]: conversion of IPP to dimethylallyl diphosphate was observed

remaining activity at 8000 µM [4]: > 80%
Structure (SMILES): Nc1ncnc2c1ncn2[C@@H]1O[C@H](COP(=O)(O)OP(=O)(O)OP(=O)(O)O)[C@@H](O)[C@H]1O [ATP]
